IDH1 mut inh: blocks human IDH1 R132H reductase activity; diaphorase/resazurin fluorescence, 60 min; O75874; AID 624101; inhibition, % at 10 µM; actives 0.18% (n = 70,000); in the data active means inhibition above about 34%; inconclusive means no clear call, values can overlap the other calls; inactive means below about 11%
GASC1 inh: inhibitors of human demethylase GASC-1 KDM4C. actives 0.15% (n = 96,000). Q9H3R0. GST-KDM4C 2-372, H3K9me3 peptide, LANCE TR-FRET. inhibition, % at 12.5 µM;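 active means mean replicate inhibition above about 25%, with at least 55% of replicates also reaching it, limit read from the data, passing the limit was not always enough; inconclusive means only one of those two conditions met; inactive means neither condition met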
Target sequence (Q9H3R0 2-372 limits assumed): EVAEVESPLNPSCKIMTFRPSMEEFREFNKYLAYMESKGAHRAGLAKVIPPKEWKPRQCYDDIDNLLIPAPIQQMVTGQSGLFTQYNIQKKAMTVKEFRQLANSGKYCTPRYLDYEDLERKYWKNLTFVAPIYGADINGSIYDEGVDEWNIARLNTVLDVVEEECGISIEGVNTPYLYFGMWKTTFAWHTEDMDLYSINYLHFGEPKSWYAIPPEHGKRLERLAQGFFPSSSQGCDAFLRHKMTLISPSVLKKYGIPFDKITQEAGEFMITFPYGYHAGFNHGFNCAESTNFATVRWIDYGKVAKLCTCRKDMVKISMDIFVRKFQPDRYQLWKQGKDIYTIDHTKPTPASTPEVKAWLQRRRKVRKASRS
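Material: N-terminal GST-fused human GASC-1 (KDM4C) fragment, residues 2-372. Input: 10 nM enzyme. Incubation: enzyme reaction 30 min, then detection 60 min, both room temperature. Doses: one test concentration per compound. Read-out basis: inhibition from TR-FRET ratio decrease. Detection: LANCE TR-FRET, excitation 340 nm, emissions 618 and 671 nm.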
T cruzi growth-1: blocks T. cruzi growth in NIH3T3 culture; T. cruzi beta-gal in NIH3T3, GalScreen luminescence, 90 h; inhibition, % at 8.34 µM; actives 5.9% (n = 77,000); AID 624255;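 active means mean inhibition above about 93%, with at least 55% of replicates each passing it, limit read from the data, passing the limit was not always enough; inconclusive means only one of those two conditions holds; inactive means neither condition holds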
Pf Dd2 inh: blocks growth of Plasmodium falciparum Dd2 parasites | P. falciparum Dd2 growth, SYBR Green, 72 h; hits give low values | activity change, % at 10 µM | actives 2.3% (n = 94,000); in the data active means activity change below about -80%; inconclusive means no clear call, values can overlap the other calls
T cruzi growth-2: Trypanosoma cruzi proliferation inhibition; AID 651739; inhibition, % at 8.35 µM; actives 72% (n = 5,600); shares compounds with T cruzi growth-1; T. cruzi beta-gal in NIH3T3, GalScreen luminescence, 90 h;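 active means mean replicate inhibition above about 95% and at least 55% of replicates individually reaching it, limit read from the data; inconclusive means only one of the two criteria is met; inactive means neither criterion is met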
T cruzi growth-3: inhibitors of T. cruzi proliferation | shares compounds with T cruzi growth-1 | T. cruzi beta-gal in NIH3T3, GalScreen luminescence, 90 h | inhibition, % at 2.09 µM | actives 21% (n = 5,600) | AID 651740;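 active means mean inhibition above about 95%, with at least 55% of replicates also reaching it, limit read from the data; inconclusive means meets just one of the two conditions; inactive means meets neither condition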
3T3 cytotox: NIH/3T3 (mouse) viability loss; shares compounds with T cruzi growth-1; NIH/3T3 viability, CellTiter-Glo ATP luminescence, 90 h; cytotoxicity (signal decrease), % at 8.35 µM; actives 14% (n = 5,600); AID 651742;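 active means mean signal decrease across replicates above about 35% based on untreated-well scatter, with enough replicates individually passing, limit read from the data; inconclusive means no rule stated though some were filed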
3T3 cytotox 2: NIH/3T3 (mouse) viability loss. actives 56% (n = 5,600). shares compounds with T cruzi growth-1. inhibition, % at 24.9 µM. NIH/3T3 viability, CellTiter-Glo ATP luminescence, 90 h;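 active means mean loss of cell viability signal at or above a set limit, and enough replicates individually reaching it; inconclusive means meets only the mean limit or only the replicate share; inactive means meets neither condition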
A number is an active result. Compounds with a hit are over-represented: about 5.9% of the library has one in this group of screens.

Results for CCCNC(=O)C[C@@H]1CC[C@H]2[C@@H](COC[C@@H](O)CN2C(=O)c2ccc(F)cc2)O1 ?
GASC1 inh: inactive; T cruzi growth-1: inactive; Pf Dd2 inh: inactive

What do the screens show for `Cc1ccc(S(=O)(=O)Nc2ccc3c(c2)C(=O)N([C@@H](C)CO)C[C@H](C)[C@H](CN(C)C(=O)Nc2cccc4ccccc24)OCCCC[C@@H](C)O3)cc1`?
GASC1 inh: inactive; T cruzi growth-1: inactive; Pf Dd2 inh: inconclusive

What do the screens show for `CC(=O)N(C)C[C@H]1Oc2cc(C#CCC3CCCC3)ccc2S(=O)(=O)N([C@@H](C)CO)C[C@@H]1C`?
IDH1 mut inh: inactive; GASC1 inh: inactive; T cruzi growth-1: inactive; Pf Dd2 inh: inactive

Results for Cc1noc(C)c1S(=O)(=O)N(C)C[C@H]1OCCCC[C@H](C)Oc2ccc(NC(=O)CCC(F)(F)F)cc2C(=O)N([C@@H](C)CO)C[C@H]1C ?
IDH1 mut inh: inactive; GASC1 inh: inactive; T cruzi growth-1: inactive; Pf Dd2 inh: inactive

What do the screens show for `CN(C)C(=O)c1cccc(-c2ccc([C@H]3[C@@H](CO)N4CCCCN(Cc5cccnc5)C[C@@H]34)cc2)c1`?
GASC1 inh: inactive; T cruzi growth-1: 101.1; Pf Dd2 inh: inactive; T cruzi growth-2: inconclusive; T cruzi growth-3: inactive; 3T3 cytotox: inactive; 3T3 cytotox 2: inactive

What do the screens show for `CN1C(=O)c2cc(NC(=O)c3ccc(F)c(F)c3)ccc2OC[C@H]2O[C@H](CC(=O)N[C@H]3CCN(Cc4ccccc4)C3)CC[C@@H]21`?
GASC1 inh: inactive; T cruzi growth-1: 108; T cruzi growth-2: inactive; T cruzi growth-3: inactive; 3T3 cytotox: inactive; 3T3 cytotox 2: inactive

How did Cc1ccc(S(=O)(=O)Nc2ccc3c(c2)C(=O)N([C@@H](C)CO)C[C@H](C)[C@H](CN(C)C(=O)Nc2cccc4ccccc24)OCCCC[C@H](C)O3)cc1 do in these assays?
GASC1 inh: inactive; T cruzi growth-1: 105; Pf Dd2 inh: inconclusive; T cruzi growth-2: 106; T cruzi growth-3: inactive; 3T3 cytotox: inactive; 3T3 cytotox 2: inactive

How did CC(=O)N(C)C[C@@H]1Oc2cc(C#CCN(C)C)ccc2S(=O)(=O)N([C@H](C)CO)C[C@H]1C do in these assays?
IDH1 mut inh: inactive; GASC1 inh: inactive; T cruzi growth-1: inactive; Pf Dd2 inh: inactive

How did COCC#Cc1ccc2c(c1)O[C@H](CN(C)Cc1ccccn1)[C@H](C)CN([C@H](C)CO)S2(=O)=O do in these assays?
IDH1 mut inh: inactive; GASC1 inh: inactive; T cruzi growth-1: inactive; Pf Dd2 inh: inactive

What do the screens show for `COc1ccc(NC(=O)N2CCCCN3[C@@H](CO)[C@H](c4ccc(C5=CCCCC5)cc4)[C@@H]3C2)cc1`?
GASC1 inh: inactive; T cruzi growth-1: inactive; Pf Dd2 inh: inactive

How did C[C@@H]1CCCCO[C@@H](CN(C)Cc2ccc(C(F)(F)F)cc2)[C@@H](C)CN([C@H](C)CO)C(=O)c2cc(NS(=O)(=O)c3ccc(Cl)cc3)ccc2O1 do in these assays?
GASC1 inh: inactive; T cruzi growth-1: 108; Pf Dd2 inh: inactive; T cruzi growth-2: 95; T cruzi growth-3: 110; 3T3 cytotox: inactive; 3T3 cytotox 2: 102

Results for C[C@@H]1CN([C@@H](C)CO)C(=O)c2cccc(NC(=O)Nc3ccc(C(F)(F)F)cc3)c2O[C@H]1CN(C)Cc1ccc2c(c1)OCO2 ?
T cruzi growth-1: inconclusive; Pf Dd2 inh: inactive; T cruzi growth-2: 105; T cruzi growth-3: 117; 3T3 cytotox: inactive; 3T3 cytotox 2: 55

Results for N#C[C@H]1N[C@H](CO)[C@H]1c1ccc(C#Cc2ccc(F)cc2)cc1 ?
GASC1 inh: inactive; T cruzi growth-1: 101; Pf Dd2 inh: inactive; T cruzi growth-2: 101; T cruzi growth-3: inactive; 3T3 cytotox: inactive; 3T3 cytotox 2: inactive

What do the screens show for `CC(C)C#Cc1ccc([C@H]2[C@@H](C#N)N(C(=O)c3ccccn3)[C@H]2CO)cc1`?
GASC1 inh: inactive; T cruzi growth-1: inconclusive; Pf Dd2 inh: inactive; T cruzi growth-2: 99.8; T cruzi growth-3: 103.1; 3T3 cytotox: inactive; 3T3 cytotox 2: inactive

How did COc1cccc(-c2ccc([C@H]3[C@@H](CO)N4CCCCN(Cc5cncnc5)C[C@H]34)cc2)c1 do in these assays?
GASC1 inh: inactive; T cruzi growth-1: 99; Pf Dd2 inh: inactive; T cruzi growth-2: 108; T cruzi growth-3: inactive; 3T3 cytotox: inactive; 3T3 cytotox 2: 45

Results for CC(=O)N1[C@@H]2c3cccc(=O)n3C[C@H]1[C@H](CO)[C@H]2C(=O)N1CCc2ccccc2C1 ?
GASC1 inh: inactive; T cruzi growth-1: inactive; Pf Dd2 inh: inactive

Results for COc1ccc(S(=O)(=O)N(C)C[C@H]2Oc3c(NC(=O)Nc4cccc5ccccc45)cccc3C(=O)N([C@H](C)CO)C[C@@H]2C)cc1 ?
T cruzi growth-1: 117; Pf Dd2 inh: inactive; T cruzi growth-2: 108; T cruzi growth-3: inactive; 3T3 cytotox: inactive; 3T3 cytotox 2: inactive

Results for O=C(CN1CCOCC1)N1CCCCN2[C@H](CO)[C@@H](c3ccc(C#Cc4ccccc4F)cc3)[C@H]2C1 ?
GASC1 inh: inactive; T cruzi growth-1: 109.7; Pf Dd2 inh: inactive; T cruzi growth-2: 97.5; T cruzi growth-3: inactive; 3T3 cytotox: 53.7; 3T3 cytotox 2: 94.9

Results for C[C@H]1CCCCO[C@H](CN(C)C(=O)Nc2ccccc2)[C@@H](C)CN([C@@H](C)CO)C(=O)c2cc(NS(=O)(=O)c3ccc(Cl)cc3)ccc2O1 ?
GASC1 inh: inactive; T cruzi growth-1: inconclusive; Pf Dd2 inh: -83.6; T cruzi growth-2: 103.0; T cruzi growth-3: inactive; 3T3 cytotox: inactive; 3T3 cytotox 2: inactive

Results for C[C@H](CO)N1C[C@H](C)[C@H](CN(C)C(=O)c2ccc3c(c2)OCO3)Oc2cc(-c3ccncc3)ccc2S1(=O)=O ?
IDH1 mut inh: inactive; GASC1 inh: inactive; T cruzi growth-1: 104; Pf Dd2 inh: inactive; T cruzi growth-2: inactive; T cruzi growth-3: inactive; 3T3 cytotox: inactive; 3T3 cytotox 2: 28

What do the screens show for `COc1ccc(OC(C)C(=O)Nc2cc3oc4ccccc4c3cc2OC)cc1` (centres undefined)?
IDH1 mut inh: inactive

Results for C[C@H](CO)N1C[C@H](C)[C@@H](CN(C)C(=O)C2CCC2)Oc2ncc(/C=C/c3ccccc3)cc2C1=O ?
IDH1 mut inh: inactive; GASC1 inh: inactive; T cruzi growth-1: inactive; Pf Dd2 inh: inactive

What do the screens show for `C[C@@H]1CN([C@@H](C)CO)C(=O)c2cc(NC(=O)CCCN(C)C)ccc2O[C@@H](C)CCCCO[C@@H]1CN(C)S(=O)(=O)c1cccs1`?
IDH1 mut inh: inactive; GASC1 inh: inactive; T cruzi growth-1: inactive; Pf Dd2 inh: inactive
